Reference: article PMC7797908 (iScience, 2021)

Test system: CAspII
Test: Michaelis-Menten kinetics of L-asparagine hydrolysis
Type: biochemical, uncultured Gemmatimonadota bacterium
Conditions: free enzyme; assay pH and temperature only in supplement
Outline: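 Synthetic codon-optimised gene fused to a C-terminal His6 tag in pET21a(+) and expressed in E. coli. Mid-log cultures in LB were induced with 0.2 mM IPTG for 3 hours at 30°C. Protein was purified on nickel-agarose; the preparation was enriched but not fully pure. Km was fitted to the classical Michaelis-Menten equation with L-asparagine as substrate, reported as mean ± SEM.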

Km: 350 ± 20 µM
Compound: NC(=O)C[C@H](N)C(=O)O [L-asparagine]
